Most compounds without a hit are left out; they make up all but 3.1% or so of the library.
ADAM10 inh – ADAM10 inhibition, QFRET primary screen. recombinant ADAM10, EDANS/DABCYL FRET peptide cleavage, 3 h. inhibition, % at 7 µM. 370,000 compounds, 0.62% hits. O14672;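 active = inhibition above a per-campaign cutoff equal to the mean of compounds falling between control-based bounds plus 3 SD, cut at about 20% in these data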;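 also: 0% = DMSO wells while the 100% control is not disclosed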
Target sequence (O14672 214-748 limits assumed): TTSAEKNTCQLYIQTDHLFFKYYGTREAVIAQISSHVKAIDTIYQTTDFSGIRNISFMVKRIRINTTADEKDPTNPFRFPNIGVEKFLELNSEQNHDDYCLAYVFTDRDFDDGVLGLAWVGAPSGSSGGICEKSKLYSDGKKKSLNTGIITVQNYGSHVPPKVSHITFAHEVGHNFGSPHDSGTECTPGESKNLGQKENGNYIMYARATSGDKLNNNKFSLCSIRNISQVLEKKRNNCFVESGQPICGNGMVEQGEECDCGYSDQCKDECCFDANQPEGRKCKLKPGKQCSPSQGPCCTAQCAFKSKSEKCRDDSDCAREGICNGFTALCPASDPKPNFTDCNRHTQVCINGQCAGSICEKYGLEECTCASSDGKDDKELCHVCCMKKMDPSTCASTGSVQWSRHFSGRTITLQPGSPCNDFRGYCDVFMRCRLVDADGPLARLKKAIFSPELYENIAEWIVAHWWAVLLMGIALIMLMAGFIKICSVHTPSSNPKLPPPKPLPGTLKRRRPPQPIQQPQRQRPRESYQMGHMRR
Hep lipid drop – hepatic lipid droplet formation modulation; AML12 mouse hepatocytes, oleate lipid droplets, BODIPY imaging; inhibition, % at 6.5 µM; 240,000 compounds, 0.4% hits;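 active = lipid droplet intensity inhibited by at least 50%, with more than 500 cells counted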
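Assay system: AML12 mouse liver cells | Compound dosing: One dose, 6.5 µM compound | Read-out basis: Droplet intensity reduction, % inhibition | Measured by: Fluorescence imaging, 20x objective, two fields per well | Schedule: Overnight treatment with compound plus oleate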
V-ATPase pH – yeast V-ATPase proton transport regulation by pHLuorin | AID 504577 | response, % at 10 µM | 350,000 compounds, 0.37% hits | S. cerevisiae, pHLuorin cytosolic pH fluorescence; in the data active = response mostly above about 7.3%, no sharp cut-off; inactive = mostly below about 5.4%; also: actives read high
ADAM17 inh – inhibits human ADAM17 | recombinant ADAM17, EDANS/DABCYL FRET peptide cleavage | inhibition, % at 6.95 µM | 370,000 compounds, 0.83% hits | AID 720648;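 active = inhibition above the mean of compounds lying between control limits plus 3 SD, set per campaign, cut at about 8.5% in these data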;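 also: 0% = DMSO-only wells as the low control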
MPTP inh – permeability transition pore inhibition. isolated mouse mitochondria, Ca2+ swelling absorbance, 30 min. inhibition, % at 10 µM. 360,000 compounds, 1.4% hits. AID 602449;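 active = inhibition of 50% or more, scaled per plate between neutral and stimulator controls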;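 also: 0% = DMSO wells given calcium and 100% = 1 mM EGTA wells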
aDG glyco up – increases alpha dystroglycan glycosylation | activation, % at 10 µM | AID 624168 | Pro5-aDG cells, alpha-DG glycosylation AlphaScreen (IIH6); 0% Pro5, 100% B10-LARGE cell signal | 360,000 compounds, 0.22% hits;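 active = activation of at least 8% versus controls, or a plate z-score of at least 8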;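 also: Pro5 are CHO cells carrying HIG-tagged alpha-DG that lacks glycosylation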
Lipid drop inh – hepatic lipid droplet formation inhibition, confirmed. shares compounds with Hep lipid drop. AML12 mouse hepatocytes, BODIPY lipid droplet imaging; droplets induced with 100 µM oleic acid. inhibition, % at 5.2 µM. 870 compounds, 65% hits. AID 463183;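 active = inhibition of lipid droplet metric at least 50%, with more than 300 cells in each of four replicates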;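 also: plate controls were DMSO with oleic acid for no effect and 5 µM Triacsin-C for full effect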
AML12 cytotox – AML12 hepatocyte cytotoxicity (counter-screen). z-score at 5 µM. AML12 mouse hepatocytes, DAPI nuclear morphology cytotoxicity imaging; active compounds read high; cells fed 100 µM oleate overnight. 870 compounds, 3% hits. AID 463200. shares compounds with Hep lipid drop; in the data active = z-score above about 6.3;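 also: compound exposure lasted overnight at 37 °C before fixation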
AML12 tox conf – AML12 hepatocyte cytotoxicity, confirmed; shares compounds with Hep lipid drop; AML12 mouse hepatocyte viability, ATP luminescence; cells loaded with 100 µM oleic acid; cytotoxicity, % at 50 µM; 530 tested, under 10 active; AID 463219;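 active = cytotoxicity above 50% in each of four replicates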;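 also: compound exposure lasted overnight at 37 °C before the ATP read; 0% = DMSO-treated cells and 100% = wells with no cells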
Numbers without * were called inactive; i = inactive; . = not tested or not shown.

SMILES	ADAM10 inh	Hep lipid drop	V-ATPase pH	ADAM17 inh	MPTP inh	aDG glyco up	Lipid drop inh	AML12 cytotox	AML12 tox conf
O=C(N/N=C/c1cn(-c2ccccc2)nc1-c1cc2ccccc2o1)c1ccccc1Br	6	102*	0	-1	3	1	105*	1.1	15
Cc1ccc(-n2c(SCC(=O)c3ccc(Br)cc3)nnc2-c2ccncc2)cc1	1	.	.	0	.	.	.	.	.
COc1ccc(N(C)S(=O)(=O)c2cccc(C(=O)Nc3ccc(OC)nc3)c2)cc1	7	7	.	2	.	.	.	.	.
COc1ccc(Cl)cc1NC(=O)CN1C(=O)NC2(CCCC2)C1=O	4	88*	2	-1	-1	0	91*	0.56	15
O=C(O)CCC(=O)Nc1ccc(F)cc1	6	5	1	-4	0	0	.	.	.
N#Cc1ccc(NC(=O)OC2CC3CC2[C@H]2CCCCN2[C@H]3Cc2ccccc2)cc1 (stereo partly specified)	-5	.	.	-1	.	.	.	.	.
CCC(NC(=O)c1cc(COc2cncc(Cl)c2)on1)c1ccncc1 (stereo unspecified)	-1	65*	-2	-2	-2	0	11	-0.58	.
CCOc1ccc(CCNC(=O)COC(=O)/C=C/c2ccc(C)o2)cc1OCC	2	59*	-3	-2	0	0	91*	-0.68	10
Cc1ccc(NC(=O)C2CCCN(S(=O)(=O)c3c(C)noc3/C=C/N(C)C)C2)cc1F (stereo unspecified)	1	57*	8	0	1	0	77*	-0.69	8
CCOc1ccccc1NC(=O)c1cccc(NC(=O)C2CCCC2)c1	-9	63*	-2	0	-1	0	95*	0.46	4
O=C(Cc1ccccc1)Nn1c(-c2ccccc2)nc2ccccc2c1=O	-6	57*	0	2	-2	0	64*	0.09	9
CCCCN(C(=O)CCC(=O)Nc1cc(C)on1)C(C(=O)NC1CCCC1)c1ccc(OCC)cc1 (stereo unspecified)	1	74*	1	2	0	0	91*	-0.33	9
CC(=O)OCC(=O)Nc1ccc(SC(F)F)cc1	-4	-1	-5	-1	1	0	.	.	.
COc1ccc(CN(C)CC#Cc2ccccc2)c(OC)c1	3	.	.	3	.	.	.	.	.
CCOc1ccc(-n2c(COc3ccccc3)nnc2SCc2nc3ccccc3[nH]2)cc1	4	.	.	4	.	.	.	.	.
O=C(Nc1ccc([N+](=O)[O-])cn1)c1cc(-c2cccc(Br)c2)nc2ccccc12	2	64*	1	2	7	0	64*	-0.17	10
CCOc1nc(-c2ccncc2)nc2ccccc12	-2	53*	8	-2	2	0	32	-0.32	.
CC(C)c1ccc(Nc2nc(N3CCOCC3)nc(N3CCOCC3)n2)cc1	-1	.	.	4	1	0	.	.	.
O=C(Cc1cccc2ccccc12)Nc1nc(-c2cccc([N+](=O)[O-])c2)cs1	6	68*	0	0	18	0	100*	-1	31
C[C@@H](O[Si](c1ccccc1)(c1ccccc1)C(C)(C)C)[C@H]1C(=O)N[C@H](Cc2cn(S(=O)(=O)c3ccccc3)c3ccccc23)C(=O)N1C	3	.	.	2	.	.	.	.	.
CCS(=O)(=O)N1CCN(c2ccc([N+](=O)[O-])c(NCc3cccnc3)c2)CC1	2	59*	2	6	1	0	-18	0.18	.
CCC[C@H]1[C@H](N)CC[C@@]23CCCN2C(=O)CCC[C@@H]13	-7	.	.	-2	.	.	.	.	.
C[C@H]1C(c2ccccc2F)O[C@]2(C[C@H](O)c3c(ccc4ccccc34)O2)C[C@@H]1O (stereo partly specified)	-4	.	.	-3	.	.	.	.	.
COc1ccc(CC(=O)NCc2nn(-c3ccccc3)nc2C)cc1OC	4	8	-2	-3	-1	0	.	.	.
O=C(NC(=S)NCc1ccc(Cl)cc1Cl)c1ccco1	3	.	6	0	-1	0	.	.	.
SMILES	ADAM10 inh	Hep lipid drop	V-ATPase pH	ADAM17 inh	MPTP inh	aDG glyco up	Lipid drop inh	AML12 cytotox	AML12 tox conf
CCOC(=O)Cn1c(=N)n(CCOc2ccc(OC)cc2)c2ccccc21	.	-3	-7	.	26	0	.	.	.
CC1CCN(CCCCOc2ccc([N+](=O)[O-])cc2)CC1	0	.	0	2	11	0	.	.	.
CNc1nc(C)c(C(=O)c2ccc(Cl)cc2)s1	1	65*	6	0	-1	0	22	-0.14	.
Cc1ccc(CN2CCN(c3ccccc3)CC2)o1	5	75*	3	-1	1	0	39	-0.22	.
Cc1ccc(-n2nnnc2SCC(=O)Nc2ncc(Cc3ccccc3Cl)s2)cc1	-4	79*	1	0	-3	0	104*	0.26	10
COc1cccc(/C=C2\CC3(OC(=O)C4CCCCC4)CCCN2C3)c1 (stereo unspecified)	-7	.	.	-2	.	.	.	.	.
C=CCN1C(=O)[C@@H](CC(=O)N2CCN(C(=O)c3ccco3)CC2)[C@]2(C(=O)OCC)CCCCC/C=C/12	-1	.	.	2	.	.	.	.	.
COc1nc(C)nc2c1ccc1ccccc12	-4	52*	2	-3	2	0	2	-0.096	.
COc1cc([C@@H]2C[C@H]3CN(c4ccccc4)C(=O)[C@]34CCCN24)cc(OC)c1OC	-7	3	1	-4	0	0	.	.	.
CCC(C)C(=O)N1c2ccccc2C(=C2SC(C(=O)OC)=C(C(=O)OC)S2)C(=S)C1(C)C (stereo unspecified)	-1	67*	-16	-4	4	-1	112*	0.24	6
Cc1ccc(-c2c(NC(=O)C3CC3)nc3ncccn23)cc1	i	.	.	-327	.	.	.	.	.
C=CCN(C(=O)c1csnn1)C(C(=O)NCc1ccccc1)c1ccccc1F (stereo unspecified)	-18	51*	-2	0	-2	0	56	0.49	2
CCCN1C(=O)/C(=C/c2c(N3CCNC(=O)C3CC(=O)OCC)nc3c(C)cccn3c2=O)SC1=S (stereo unspecified)	.	74*	2	.	5	0	58*	0.065	.
CN1C(=O)c2cc(NC(=O)Nc3ccccc3)ccc2OC[C@H]2O[C@@H](CC(=O)NCc3ccc(-c4ccccc4)cc3)CC[C@@H]21	12	.	.	1	.	.	.	.	.

Assay outcomes deposited in PubChem by several laboratories.
